# TCR CD3 inh: blocks the human TCR-CD3 interaction | TAMRA-labeled TCR probe fluorescence, biochemical | inhibition, % at 9.4 µM | actives 0.37% (n = 360,000) | AID 651800; in the data active means inhibition above about 19%;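 further: recombinant mutant TCR 2C K166C tagged with TAMRA read by polarization; 0% = receptor in buffer alone and 100% = receptor with positive control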
# mABHD4 FP: inhibits mouse alpha/beta hydrolase domain 4. Q8VD66. purified mABHD4, FP-Rh probe fluorescence polarization. inhibition, % at 8.92 µM. actives 0.54% (n = 370,000);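 active means inhibition exceeding the mean over every tested compound plus 3 SD, cut at about 30% in these data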;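 further: 0% = plate median of compound wells and 100% = S159A mutant with DMSO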
# Target sequence (Q8VD66 whole entry, looked up, the tested form may be a part): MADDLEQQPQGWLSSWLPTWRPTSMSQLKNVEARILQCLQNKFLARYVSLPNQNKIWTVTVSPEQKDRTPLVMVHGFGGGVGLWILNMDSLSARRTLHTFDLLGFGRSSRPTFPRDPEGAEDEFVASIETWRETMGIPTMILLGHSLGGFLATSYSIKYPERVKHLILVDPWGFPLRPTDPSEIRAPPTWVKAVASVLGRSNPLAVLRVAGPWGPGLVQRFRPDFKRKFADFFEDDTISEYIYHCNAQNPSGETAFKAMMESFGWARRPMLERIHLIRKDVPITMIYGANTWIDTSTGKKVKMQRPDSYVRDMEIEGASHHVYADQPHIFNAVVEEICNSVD
#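 Assay system: wild-type mouse ABHD4 protein; compound: single nominal dose of 8.92 µM, 0.89% DMSO final; schedule: 45 min + 60 min at 25 °C; measured by: FP readout, ex 525 nm / em 598 nm; evaluation: % inhibition of FP-Rh probe binding versus controls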
# HTRA1 inhibitor: blocks human HTRA1 serine peptidase | inhibition, % at 5.96 µM | recombinant HTRA1, FP-rhodamine activity-based probe, fluorescence polarization | actives 0.5% (n = 340,000) | Q92743; in the data active means inhibition above about 36%;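 further: 0% = enzyme with DMSO and 100% = wells lacking enzyme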
# SIAE primary: inhibitors of human sialic acid acetylesterase SIAE; Q9HAT2; SIAE FP-Rh probe binding, fluorescence polarization; inhibition, % at 9.66 µM; actives 0.69% (n = 370,000); AID 1053197;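 active means inhibition above a cutoff: mean of compounds within the control limits plus 3 SD of those, cut at about 17% in these data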;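 further: 0% = plate median of compound wells and 100% = probe without SIAE protein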
# PRMT1 inh: blocks human protein arginine methyltransferase 1; actives 1.3% (n = 370,000); recombinant PRMT1, activity-based probe fluorescence polarization; AID 652257; inhibition, % at 2.79 µM;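 active means inhibition above about 21% made by adding two undisclosed values, limit read from the data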
# SIAE confirm: human SIAE inhibition, confirmation | inhibition, % at 9.66 µM | SIAE FP-Rh activity-based probe, fluorescence polarization | shares compounds with SIAE primary | actives 13% (n = 2,300);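 active means mean inhibition of the replicates above the hit cutoff set in the primary screen, cut at about 17% in these data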;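 further: 0% = SIAE with DMSO and probe and 100% = probe without SIAE; inhibitors lower polarization as more probe stays unbound to SIAE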
# * marks the source's active call; other numbers are inactive results; · = no result shown. Shown are actives, neighbours in structure and some others; about 2.6% of the full set was active somewhere.
SMILES,TCR CD3 inh,mABHD4 FP,HTRA1 inhibitor,SIAE primary,PRMT1 inh,SIAE confirm
c1ccc2c(c1)CCN(C1=Nc3cccc4cccc1c34)C2,6,9,17,30*,1,1
Cc1ccc(F)c(CNC(=O)C2(C)CCCN2C(=O)C(C)C)c1F (stereo unspecified),-1,-3,·,0,0,·
COc1ccc(C(=O)N/N=C(\C)c2ccc3c(c2)C2C=CCC2C(c2ccccc2)N3)cc1 (stereo unspecified),·,·,15,·,·,·
COCCNC(=O)c1nc2ccccc2s1,-1,0,4,19*,-2,-2
Cc1ccc(S(=O)(=O)NC2=C(N3CCN(Cc4ccccc4)CC3)C(=O)c3ccccc3C2=O)cc1,1,28,26,-4,-4,·
COc1ccccc1-n1c(C)nc2cc(C(=O)O)ccc21,8,0,10,17*,1,-2
CCN(CC)CCCN(C(=O)c1ccc(F)cc1)c1nc(-c2ccc(OC)cc2)cs1,0,2,-2,24*,-4,4
O=C(NCc1ccccc1)[C@@H]1CCCN1C(=O)[C@H]1CCCN1C(=O)c1ccccc1C(F)(F)F,3,-1,·,0,2,·
CCOc1cc(/C=N/Nc2nc(-c3cccc(S(=O)(=O)N4CCCC4)c3)cs2)ccc1O,-1,1,18,21*,3,-1
Cc1nnc(N(C)C(=O)c2ccccn2)s1,3,2,3,32*,1,4
O=C(CN1C(=O)NC2(CCCC2)C1=O)OCc1cc(=O)n2cc(Br)ccc2n1,5,4,4,4,-2,·
Cc1ccc(C(=O)NCc2cccc(C(F)(F)F)c2)cc1S(=O)(=O)N1CCCCC1,4,-1,-7,25*,-2,3
CC(C)c1ccc(NC(=S)Nc2cccc3ccccc23)cc1,1,-1,-6,18*,0,5
CC1CCCC(C)N1CCCNC(=O)C1CCCN(S(=O)(=O)N2CCCCC2)C1 (stereo unspecified),-4,1,-5,2,1,·
COc1ccc(C(=O)OCC(=O)c2ccc(CNC(C)=O)s2)cc1,6,3,0,24*,-2,-1
CC(C)Oc1ccc(CNC(=O)c2cc(S(=O)(=O)N3CCOCC3)cn2C)cc1,-1,-1,-2,3,-3,·
CCOC(=O)c1c(C)[nH]c(C(=O)NCCc2ccc(OC)c(OC)c2)c1C,3,1,-4,22*,-2,-2
COc1cc(/C=N/NC(=O)c2cccc(N3CCCC3=O)c2)ccc1O,1,8,-2,-1,-1,·
C/C(=N\NC(=O)CCc1c[nH]c2ccccc12)c1ccc([N+](=O)[O-])cc1,-3,2,-4,18*,0,4
Cc1cc2c(cc1C)NC1=C(N2)OC(c2cccc(O)c2)C1=O (stereo unspecified),-4,-2,-2,28*,-3,-10
CC1CC(=O)N(c2ccc(C(C)C)cc2)C(=O)C1,5,1,-11,1,-2,·
Cc1ccccc1NC(=O)CSc1n[nH]c(-c2ccco2)n1,-6,7,4,-6,0,·
Cc1ccccc1/C=N/Nc1ccnc2cc(Cl)ccc12,-1,19,5,26*,-7,31*
CCC(=O)NC(c1ccco1)c1cc(Br)c2cccnc2c1O (stereo unspecified),-2,20,·,19*,-6,11
CCOC(=O)CSC1=C(C#N)C(c2ccccc2F)C(C(C)=O)=C(C)N1 (stereo unspecified),-2,-5,-9,7,0,·
SMILES,TCR CD3 inh,mABHD4 FP,HTRA1 inhibitor,SIAE primary,PRMT1 inh,SIAE confirm
CCOc1ccc2[nH]c3c(NCCc4ccc(OC)c(OC)c4)ncnc3c2c1,-10,15,11,19*,6,14
COC(=O)c1ccccc1NC(=S)NC(=O)COc1ccccc1,1,3,-17,-1,1,·
S=C(NNc1ccnc2cc(Cl)ccc12)Nc1ccccc1Cl,7,17,-10,24*,9,20*
COCCn1c(C)cc(C2=NNC(=NC3CC3)SC2)c1C,-4,4,10,25*,10,2
Cc1nc2ccccc2c(=O)n1CCc1ccccc1,3,6,8,12,-1,·
CCN(CC)c1ccc(/C=N/N2CCN(Cc3ccccc3Cl)CC2)c(O)c1,2,3,0,22*,-5,4
O=C(COc1ccccc1)Nc1nc(-c2cccnc2)cs1,-1,-8,-5,11,7,·
Cc1ccc(C(=O)CCC(=O)OCC(=O)NNC(=O)c2ccc([N+](=O)[O-])cc2)cc1,0,-4,6,0,-4,·
COC(=O)c1ccccc1N(C)S(=O)(=O)c1cc2c3c(c1)CCC(=O)N3CCC2,-6,-8,1,32*,5,-2
CCC(C)(C)n1nnnc1C(C(C)C)N(Cc1cccnc1)Cc1ccco1 (stereo unspecified),3,5,-3,13,-2,·
CCOc1ncccc1C(=O)Nc1ccc2c(c1)OCCCO2,0,-5,-6,-10,-7,·
O=C(NCc1ccc2c(c1)OCO2)c1c(-c2ccccc2)sc2ccccc12,6,-13,0,4,3,·
COc1ccc2c(c1OC)C(=O)OC2,-3,-6,-16,5,-2,·
COc1ccc(CNC(=O)C2CSC(=O)C2)cc1 (stereo unspecified),2,5,2,20*,6,-1
COc1cccc(OCC(O)CN2CCN(c3ccc(Cl)cc3)CC2)c1 (stereo unspecified),1,-5,1,19*,-5,0
Cc1nn(CC(=O)NC2CCCCC2)c(C)c1[N+](=O)[O-],0,-4,3,2,1,·
COc1c2c(c(OC)c3ccccc13)[C@]1(OC2)O[C@H](CCO)C[C@H](O)[C@H]1O,6,3,·,-2,-1,·
CN(C)c1ccc(-c2csc(C(O)c3ccc(F)c(F)c3)n2)cc1 (stereo unspecified),3,4,·,17*,2,2
Cc1ccc(S(=O)(=O)Oc2ccccc2/C=N/N=C(N)N)cc1,6,-2,-7,21*,-3,-4
CCOC(=O)c1c(CN2CCCCC2)n(C)c2cc(Br)c(O)c(CN(C)C)c12,·,·,-4,·,·,·
Cc1cc(C)n2nc(SCC(=O)c3cc(C)n(CC4CCCO4)c3C)nc2n1 (stereo unspecified),8,5,-2,20*,1,0
O=C(Cc1c[nH]c2ccccc12)Nc1ccc(Nc2cccnc2)c(-c2ccc(F)c(F)c2)c1,-1,26,·,28*,-2,10

# From PubChem BioAssay
